Measured values: ChEMBL document CHEMBL1681647, “Targeting bacterial biofilms: design of a terpenoid-like library as non-toxic anti-biofilm compounds” (Bioorg Med Chem Lett, 2011)
pEC50: −log10 of the molar value. Activity calls are given as the source filed them. The rule behind the calls is not given here.

Tests used:
[1] = test system: Pseudoalteromonas sp. D41; assay: Antibiofilm activity in Pseudoalteromonas sp. D41 assessed as bacterial adhesion at 500 uM after 15 mins using DAPI staining by micro-plate fluorescence reader; type: functional; details: in the assay text read “15 h” for “15 mins”
Outline: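 Single-concentration screen at 500 in triplicate. D41 was grown in VNSS at 20 °C to stationary phase, then resuspended in artificial sea water at OD600 0.2–0.4. Incubation was 15 h at 20 °C with an ASW adhesion control. Wells were NaCl-washed and fixed in 2% formaldehyde for 90 min at 4 °C, then DAPI-stained. Fluorescence of the ethanol-solubilized dye was read at 380 nm excitation and 495 nm emission.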

[2] = test system: Pseudoalteromonas sp. D41; assay: Antibiofilm activity in Pseudoalteromonas sp. D41 assessed as bacterial adhesion after 15 h using DAPI staining by micro-plate fluorescence reader; details: Pseudoalteromonas sp. D41, 15 h
[3] = test system: Pseudoalteromonas sp. D41; assay: Antibacterial activity against Pseudoalteromonas sp. D41 assessed as inhibition of bacterial growth up to 100 uM; type: functional
Outline: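 Growth assay with D41 grown in VNSS at 20 °C, shaken at 120 rpm and sampled in exponential phase, then subcultured at OD600 0.1. Compound was added at concentrations from 1 to 100 in triplicate, with a growth control and a solvent (DMSO or methanol) control. Plates were shaken at 120 rpm at 20 °C and OD600 was read hourly.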

[4] = test system: Pseudoalteromonas sp. D41; assay: Antibiofilm activity in Pseudoalteromonas sp. D41 assessed as bacterial adhesion at 500 uM after 15 h using DAPI staining by micro-plate fluorescence reader

| pEC50 [2] | Structure (SMILES) | Activity [1] [%] | also measured |
| --- | --- | --- | --- |
| 3.76 | CC(C)=CC(=O)C/C(C)=C/CC/C(C)=C/CC/C(C)=C/CO [ELEGANOLONE] | 17 |  |
|  | COc1cccc(-c2cn(C/C=C(\C)CCC=C(C)C)nn2)c1 | 90 |  |
|  | COc1cc(OC)cc(-n2cc(COC/C=C(\C)CCC=C(C)C)nn2)c1 | 76 |  |
|  | CC(C)=CCC/C(C)=C/COCc1cn(-c2cccc(O)c2)nn1 | 55 |  |
| 3.78 | COc1ccccc1-n1cc(COC/C=C(\C)CCC=C(C)C)nn1 | 29 |  |
| 3.65 | CC(C)=C[C@@H](O)C/C(C)=C/CC/C(C)=C/CC/C(C)=C/CO [ELEGANEDIOL] | 14 |  |
|  | CC(C)=CCC/C(C)=C/CC/C(C)=C/COCc1cn(-c2cccc(C(=O)O)c2)nn1 | >90 |  |
|  | COc1cc(-n2cc(COC/C=C(\C)CCC=C(C)C)nn2)cc(OC)c1OC | 36 |  |
|  | COc1ccc(-c2cn(C/C=C(\C)CCC=C(C)C)nn2)cc1 | 3 |  |
|  | CC(C)=CCC/C(C)=C/COCc1cn(-c2ccc(C(=O)O)cc2)nn1 | 39 |  |
|  | COc1ccccc1-n1cc(COC/C=C(\C)CC/C=C(\C)CCC=C(C)C)nn1 | 35 |  |
|  | CC(C)=CCC/C(C)=C/CC/C(C)=C/COCc1cn(-c2cccc(O)c2)nn1 | >90 |  |
|  | CC(C)=CCC/C(C)=C/CC/C(C)=C/Cn1cc(-c2cccc(O)c2)nn1 | 34 |  |
| 3.70 | COc1cccc(-n2cc(COC/C=C(\C)CC/C=C(\C)CCC=C(C)C)nn2)c1 | 25 |  |
| 3.99 | COc1cccc(-n2cc(COC/C=C(\C)CCC=C(C)C)nn2)c1 | 19 | inhibition [3]: inactive |
|  | COc1cc(OC)cc(-c2cn(C/C=C(\C)CCC=C(C)C)nn2)c1 | 90 |  |
|  | COc1ccccc1-c1cn(C/C=C(\C)CCC=C(C)C)nn1 | 90 |  |
|  | COc1ccc(-c2cn(C/C=C(\C)CC/C=C(\C)CCC=C(C)C)nn2)cc1 | 46 |  |
|  | CC(C)=CCC/C(C)=C/Cn1cc(-c2cccc(O)c2)nn1 | 30 |  |
|  | COc1cccc(-c2cn(C/C=C(\C)CC/C=C(\C)CCC=C(C)C)nn2)c1 |  | Activity [4]: 15% |
|  | CC(C)=CCC/C(C)=C/CC/C(C)=C/COCc1cn(-c2ccc(C(=O)O)cc2)nn1 | >90 |  |
|  | CC(C)=CCC/C(C)=C/COCc1cn(-c2ccc(O)cc2)nn1 | >90 |  |
|  | CC(C)=CCC/C(C)=C/CC/C(C)=C/COCc1cn(-c2ccc(O)cc2)nn1 | 73 |  |
| 4.13 | CC(C)=CCC/C(C)=C/COCc1cn(-c2cccc(C(=O)O)c2)nn1 | 32 | inhibition [3]: inactive |
| 3.56 | COc1ccc(-n2cc(COC/C=C(\C)CCC=C(C)C)nn2)cc1 | 20 |  |
|  | COc1cc(-n2cc(COC/C=C(\C)CC/C=C(\C)CCC=C(C)C)nn2)cc(OC)c1OC | 50 |  |
| 4.15 | COc1cc(OC)cc(-c2cn(C/C=C(\C)CC/C=C(\C)CCC=C(C)C)nn2)c1 | 0 |  |
|  | COc1cc(OC)cc(-n2cc(COC/C=C(\C)CC/C=C(\C)CCC=C(C)C)nn2)c1 | 76 |  |
| 3.93 | COc1ccc(-n2cc(COC/C=C(\C)CC/C=C(\C)CCC=C(C)C)nn2)cc1 | 24 |  |
